Here are results for 35 compounds from ChEMBL document CHEMBL1156793, “Identification, synthesis, and pharmacological evaluation of tetrahydroindazole based ligands as novel antituberculosis agents” (J Med Chem, 2010).

Series [1] relates to Mycobacterium tuberculosis. The experiment in a line: Antimycobacterial activity against Mycobacterium tuberculosis H37Rv after 16 to 24 hrs by microplate alamar blue assay. It is filed as functional. The method in brief:
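M. tuberculosis H37Rv (ATCC 27294), 1 × 10^5 cfu/mL inoculum, in 7H12 medium with two-fold compound dilutions at 128 to 0.5 μM final (12.8 mM DMSO stocks). Incubated aerobically at 37 °C for 7 days, then Tween 80 plus Alamar blue added for 16-24 h. Fluorescence read at ex 530/em 590 nm. MIC = lowest concentration giving ≥90% reduction versus bacteria-only controls; average of two measurements.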

Series [2] deals with Vero. The experiment in a line: Cytotoxicity against african green monkey Vero cells after 72 hrs. To be noted: Chlorocebus sabaeus. It is filed as cell-based. The method in brief: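 Vero cells (CCL-81), 5 × 10^5 log-phase cells per well, exposed to geometric 3-fold dilutions in MEM with 10% FBS, 25 mM HEPES, 0.2% NaHCO3, 2 mM glutamine. DMSO ≤1% v/v final. Tested in duplicate at 37 °C, 5% CO2. Viability read after 72 h by CellTiter 96 aqueous (MTS) absorbance at 490 nm. IC50 from curve fitting.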

Series [3] is described as follows: Selectivity index, ratio of IC50 for african green monkey Vero cells to MIC for Mycobacterium tuberculosis H37Rv ATCC 27294. It is filed as functional. The essentials: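 The ratio takes the Vero (CCL-81) IC50 as numerator. Cells were exposed to geometric 3-fold dilutions (12.8 mM DMSO stocks, final DMSO ≤1% v/v) in MEM with 10% FBS, 25 mM HEPES and 2 mM glutamine, in duplicate. Culture was 72 h at 37 °C, 5% CO2. Viability was read by CellTiter 96 aqueous absorbance at 490 nm, and IC50 came from curve fitting. The denominator is the H37Rv MABA MIC.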

The nature of series [4]: Metabolic stability in mouse liver microsomes assessed as half life. It is filed as ADME, Microsome. The method in brief: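 Mixture prewarmed 5 min, then started with 1.0 mM NADPH. Quenched with acetonitrile plus internal standard at 0, 5, 10, 15, 20 and 30 min. Parent measured by LC-MS-MS. No-NADPH controls.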
(In general: Liver microsomes are vesicles of endoplasmic reticulum, rich in cytochrome P450 enzymes.)

Series [5] is described as follows: Metabolic stability in mouse liver microsomes assessed as intrinsic clearance. It is filed as ADME, Microsome. The method in brief: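 Intrinsic clearance scaled up from the in vitro half-life in mouse liver microsomes. Microsomes at 0.5 mg/mL, compound at 1 μM, 1.0 mM NADPH, pH 7.4 phosphate buffer, 37 °C, in triplicate. Parent depletion followed over 30 min by LC-MS-MS.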

The nature of series [6]: Metabolic stability in mouse liver microsomes assessed as hepatic clearance. It is filed as ADME, Microsome. The essentials: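 Hepatic plasma clearance predicted from microsomal intrinsic clearance with the nonrestricted well-stirred liver model. Assumes protein binding is similar in blood and microsomes. Microsomal depletion run at 1 μM compound, 0.5 mg/mL mouse microsomes, 1.0 mM NADPH, 37 °C, in triplicate, measured by LC-MS-MS.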

Series [7] is described as follows: Cmax in BALB/c mouse at 50 mg/kg, po. It is filed as ADME, organism-based. Also on record: dose 50 mg/kg, route oral. To be noted: in vivo. The essentials:
(§1)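 Female BALB/c mice (20-22 g), groups of 12, single oral 50 mg/kg dose formulated in 5% NMP/95% PEG400. Retro-orbital blood sampled at 0, 0.5, 1, 2, 4, 8 and 24 h postdose. Plasma obtained by centrifugation, precipitated with three volumes acetonitrile containing internal standard. Parent quantified by LC-MS-MS. AUC over 0–24 h.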

The nature of series [8]: Tmax in BALB/c mouse at 50 mg/kg, po. Also on record: dose 50 mg/kg, route oral. It is filed as ADME, organism-based. To be noted: in vivo. The essentials: as §1
Series [9] is described as follows: AUC in BALB/c mouse at 50 mg/kg, po. It is filed as ADME, organism-based. Also noted: dose 50 mg/kg, route oral. The conditions noted are these: plasma. The method in brief:
as §1

≈ marks a conversion by molar mass, not a printed value.

Usually MIC stands for the least concentration at which growth counts as inhibited. For `COC(=O)c1ccc(C(=O)NC2CCCc3c2cnn3-c2ccc(C(C)(C)C)cc2)nc1` (stereo not given), the MIC in [1] came out at 7.3 µM (≈ 3.16 µg/mL).
Same read-out and setting: under `CC(C)(C)c1ccc(-n2ncc3c2CCCC3NC(=O)c2ccc3nonc3c2)cc1` (stereo not given) stands over 128 µM; under `Cc1nonc1C(=O)Nc1ccc(-n2ncc3c2CCCC3NC(=O)c2nonc2C)cc1` (stereo not given), 44.9 µM (≈ 20.1 µg/mL).
`Cc1nonc1C(=O)NC1CCCc2c1nnn2-c1ccc(C(C)(C)C)cc1` (stereo not given) registered an MIC in series [1] of 7.7 µM (≈ 2.93 µg/mL).
The compound `Cc1cc(C)cc(-n2ncc3c(NC(=O)c4nonc4C)cccc32)c1` yielded a minimum inhibitory concentration (MIC) in series [1] of 117 µM (≈ 40.6 µg/mL).
Still for that read-out and setting: under `CC(C)(C)c1ccc(-n2ncc3c2CCCC3NC(=O)c2ccno2)cc1` (stereo not given) stands 124 µM (≈ 45.2 µg/mL); under `CSCC[C@H](N)C(=O)NC1CCCc2c1cnn2-c1ccc(C(C)(C)C)cc1` (stereo not given in full), 4.8 µM (≈ 1.92 µg/mL).
On the same count and under the same terms, to `Cc1nonc1CNC1CCCc2c1cnn2-c1ccc(C(C)(C)C)cc1` (stereo not given) belongs 38.6 µM (≈ 14.1 µg/mL); to `Cc1cc(C)cc(-n2ncc3c2CCCC3NC(=O)c2ccc3nonc3c2)c1` (stereo not given), over 128 µM; to `Cc1cc(C)cc(-n2ncc3c2CCCC3NC(=O)c2ccc3c(c2)no[n+]3[O-])c1` (stereo not given), 1.9 µM (≈ 0.767 µg/mL).
Same read-out and setting: to `CSCCC(=O)NC1CCCc2c1cnn2-c1ccc(OC(F)(F)F)cc1` (stereo not given) belongs 88.3 µM (≈ 35.3 µg/mL).
For the compound `Cc1nc2cc(C(=O)NC3CCCc4c3cnn4-c3ccc(OC(F)(F)F)cc3)ccc2s1` (stereo not given), the MIC in series [1] is over 128 µM.
On the same count and under the same terms, under `Cc1nonc1C(=O)NC1CCCc2c1cnn2-c1ccc(NC(=O)C(C)(C)C)cc1` (stereo not given) stands 110 µM (≈ 46.5 µg/mL).
In turn, `Cc1nonc1C(=O)Nc1cccc2c1cnn2-c1ccc(C(C)(C)C)cc1` registered an MIC in [1] of over 128 µM.
On the same count and under the same terms, to `Cc1nonc1C(=O)NC1CCCc2c1cnn2-c1ccc(Br)cc1` (stereo not given) belongs 64.6 µM (≈ 26 µg/mL).
On the same count and under the same terms, under `Cc1nonc1C(=O)NC1CCCc2c1cnn2-c1ccc([N+](=O)[O-])cc1` (stereo not given) stands over 128 µM; under `Cc1nocc1C(=O)NC1CCCc2c1cnn2-c1ccc(OC(F)(F)F)cc1` (stereo not given), 48.9 µM (≈ 19.9 µg/mL).
Same read-out and setting: to `Cc1nonc1C(=O)NC1CCCc2c1cnn2-c1ccc(NC(C)C)cc1` (stereo not given) belongs over 128 µM.
What is called IC50 is the point on the concentration scale where inhibition reaches its midpoint. In the case of `Cc1nonc1C(=O)NC1CCCc2c1cnn2-c1ccc(C(F)(F)F)cc1` (stereo not given), the MIC in series [1] worked out at 1.9 µM (≈ 0.744 µg/mL). In series [2], this compound came in with an IC50 of over 128 µM. Moreover, the “Ratio IC50” value in series [3] is recorded as over 67.4.
In [1], `Cc1nonc1C(=O)NC1CCCc2c1cnn2-c1ccccc1C(F)(F)F` (stereo not given) showed a minimum inhibitory concentration (MIC) of over 128 µM.
Take `CC(C)(C)c1ccc(-n2ncc3c(NC(=O)c4ccc5c(c4)no[n+]5[O-])cccc32)cc1`: the lowest concentration to inhibit growth in series [1] (MIC) was 0.4 µM (≈ 0.171 µg/mL). Also, it took 1.8 µM to reach half-maximal inhibition in [2] (IC50). Also, the “Ratio IC50” value in [3] worked out at 4.5.
In the same order, the values of `CC(C)(C)c1ccc(-n2ncc3c2CCCC3NC(=O)c2ccc3c(c2)no[n+]3[O-])cc1` (stereo not given) are 1 µM (≈ 0.431 µg/mL), 29 µM and 29.
In the case of `COc1ccc(-n2ncc3c2CCCC3NC(=O)c2nonc2C)cc1` (stereo not given), in [1], the MIC is over 128 µM.
Broadly, the half-life is the time in which the quantity being followed falls by half. Broadly, the CLint scaled is the rate of metabolic loss divided by the concentration. As usually defined, the Cmax is the peak of the concentration-time curve. The term Tmax denotes the time at which the peak concentration occurs. The AUC is concentration integrated over time. For `Cc1nonc1C(=O)NC1CCCc2c1cnn2-c1ccc(OC(F)(F)F)cc1` (stereo not given), the MIC in series [1] amounted to 1.9 µM (≈ 0.774 µg/mL). In addition, the IC50 in series [2] was over 128 µM. Moreover, in [3], the “Ratio IC50” value was over 67.4. Moreover, in [4], the half-life stood at 102 min. Also, in series [5], the CLint scaled worked out at 54 mL/min/kg. Also, in series [6], the CLhep predicted is 23 mL/min/kg. Besides, the Cmax in series [7] stood at 9.5 µM. Moreover, the Tmax in [8] amounted to 30 min. The same compound gave an AUC in [9] of 53.5 µM·h.
`Cc1nonc1C(=O)NC1CCCc2c1cnn2-c1ccc(F)cc1` (stereo not given): in [1], the minimal inhibitory concentration (MIC) amounted to 30.7 µM (≈ 10.5 µg/mL).
Still for that read-out and setting: to `CC(C)(C)c1ccc(-n2ncc3c2CCCC3NC(=O)c2cnccn2)cc1` (stereo not given) belongs 57.7 µM (≈ 21.7 µg/mL); to `Cc1nonc1C(=O)NC1CCCc2c1cnn2-c1ccc(N)cc1` (stereo not given), over 128 µM; to `CC(C)(C)c1ccc(-n2ncc3c2CCCC3NC(=O)c2ncccc2O)cc1` (stereo not given), 26.9 µM (≈ 10.5 µg/mL).
`Cc1nonc1C(=O)NC1CCCc2c1cnn2-c1ccc(C(C)(C)C)cc1` (stereo not given) gave a minimal inhibitory concentration (MIC) in series [1] of 1.7 µM (≈ 0.645 µg/mL). Besides, the IC50 in series [2] is over 128 µM. The “Ratio IC50” value in series [3] is given as over 75.3. In addition, the half-life in series [4] worked out at 27 min. The CLint scaled in [5] amounted to 200 mL/min/kg. Besides, in series [6], the CLhep predicted was 34 mL/min/kg. This compound also gave a Cmax in series [7] of 1.5 µM. Moreover, in series [8], the Tmax stood at 30 min. This compound also came in with an AUC in [9] of 3.6 µM·h.
In [1], `Cc1nonc1C(=O)NC1CCCc2c1cnn2-c1ccc(NC(=O)C(F)(F)F)cc1` (stereo not given) displayed an MIC of 128 µM (≈ 55.4 µg/mL).
Still for that read-out and setting: to `Cc1cc(C)cc(-n2ncc3c2CCCC3NC(=O)c2nonc2C)c1` (stereo not given) belongs over 128 µM.
Regarding `CO[C@H]1/C=C/O[C@@]2(C)Oc3c(C)c(O)c4c(O)c(c(/C=N/N5CCN(C)CC5)c(O)c4c3C2=O)NC(=O)/C(C)=C\C=C\[C@H](C)[C@H](O)[C@@H](C)[C@@H](O)[C@@H](C)[C@H](OC(C)=O)[C@@H]1C` [RIFAMPIN], the MIC in series [1] came out at 0.06 µM (≈ 0.0494 µg/mL). In [3], the “Ratio IC50” value amounted to 2033.
In [1], `Cc1nonc1C(=O)NC1CCCc2c1cnn2-c1cccc(C(F)(F)F)c1` (stereo not given) came in with an MIC of 15.4 µM (≈ 6.03 µg/mL).
Regarding `Cc1cc(C)cc(-n2ncc3c(NC(=O)c4ccc5c(c4)no[n+]5[O-])cccc32)c1`, in [1], the MIC turned out to be 0.7 µM (≈ 0.28 µg/mL). In series [2], this compound yielded an IC50 of 16.1 µM. Besides, the “Ratio IC50” value in series [3] is recorded as 23.
`Cc1nonc1C(=O)NC1CCCc2c1cnn2-c1ccc(C(F)(F)F)cn1` (stereo not given) had an MIC in series [1] of over 128 µM.
